Reference: the EternaBench riboswitch data

Tested on: MS2 coat protein
Assay: apparent Kd, MS2 coat protein; higher = weaker binding; RNA-MaP array; FMN 200 µM where present
Method in brief: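 Green signal from SNAP-549-labelled MS2 coat protein was normalised to red-channel RNA signal and to the median Fmax of control clusters. The protein was titrated from 0.7 or 1.5 nM, doubling to 3 µM, without and then with constant ligand, over designs transcribed by stalled E. coli RNA polymerase on Illumina sequencing-chip clusters, in 100 mM Tris-HCl pH 7.5, 80 mM KCl, 4 mM MgCl2, BSA, DTT, yeast tRNA and Tween-20. The apparent Kd is the median of filtered per-cluster binding-curve fits.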

[1] = designed as: OFF switch for flavin mononucleotide, no ligand
[2] = ligand present: flavin mononucleotide, designed as: OFF switch for flavin mononucleotide
[3] = designed as: ON switch for flavin mononucleotide, no ligand
[4] = ligand present: flavin mononucleotide, designed as: ON switch for flavin mononucleotide

| Sequence | apparent Kd [1] | apparent Kd [2] | apparent Kd [3] | apparent Kd [4] |
| --- | --- | --- | --- | --- |
| CCGCUCUUGGUCAGGAUAUCUAUGCGGGCCAGCACAGAGAAGGGACAUGAGGAUCACCCAUGUUUCGGGAUGUA | 0.0223 µM | 0.0389 µM |  |  |
| UCGUGAGGGACAGGAUAUGGACAUGAGGAUCACCCAUGUACAUGGGAAUAUAUACUGAAUUUAUACUAGAAGGGUUACAUAAAU | 0.0216 µM | 0.0161 µM |  |  |
| GUGGUUGUCGUAGGAUAUGUAGGAUAUUCCUACAUGAGGAUCACCCAUGUUCGCAUGGAAGAAGGACAGAAGGACGAUGACCAC |  |  | 1.25 µM | 0.0102 µM |
| CCAAGAAUAGGAUAUACACGAUGUCAGCUUCUAUACAUCGCACAUGAGGAUCACCCAUGUAGAAGGGUUCUCUC | 0.735 µM | 0.823 µM |  |  |
| UUUUUAUUUAUAGGAUAUGGAAACAUGAGGAUCACCCAUGUAUGAUAAGAUAAAUUAUGAUGUGGCCAGAAGGAUAUUAUUUUU |  |  | 0.0313 µM | 0.0437 µM |
| UCACGGUAUGUAGGAUAUGCAUAGCAUUGCUAUGCAGAAGGACAUGAGGAUCACCCAUGUAUGUAUUCCAUACAAAUCCCGUGU | 0.00568 µM | 0.00558 µM |  |  |
| AUUAUUGACGAAGGAUAUGGAUACAUGAGGAUCACCCAUGUAUAAUUUGUGUUCUUAUAUUUGAUCCAGAAGGUCGUUGUUUAU | 0.0358 µM | 0.0546 µM |  |  |
| GCACGGCAUGUAGGAUAUCGAGCGCCGGGCGCUCGAGAAGGACAUGAGGAUCACCCAUGUAUUCUGAGUGACAGAGUGCUGUGC | 0.019 µM | 0.0468 µM |  |  |
| CACAUGAGGAUCACCCAUGUACUUAAUAUAAAUGUCAGAACCAGAAGGACCAGUUGAUUUGACCGGUAGGAUAUGGGCGGACCG |  |  | 0.0181 µM | 0.00689 µM |
| CCGGAAACGGGUAGCCUGACAUGAGGAUCACCCAUGUAAUACGAGGAUAUGGAUCCUAAUUGGAUCCAGAAGGUGUCAGGCUAC |  |  | 0.862 µM | 0.682 µM |
| UGGUAGGGAGGAUAUCGGAGACCAAACAUGAGGAUCACCCAUGUGCCAUCCCGUGUAUCUUGAGAAGGUUCUACCA | 0.0149 µM | 0.0234 µM |  |  |
| GGUUGGUAUGAUUGGGUAUGAUACAUGAGGAUCACCCAUGUGCAGGAUAUGUUACACUCACGAUGAUAGAAGGGUAGGGUUUGA | 0.305 µM | 0.27 µM |  |  |
| GAGUAGUUGAAAGGAUAUUGAUUGUUAUAGAAUCAAGAAGGUUCUAACAUGAGGAUCACCCAUGUAGGACUAUUCCUGUGUAUC |  |  | 0.0123 µM | 0.00966 µM |
| AUCCGGCGUGUAGGAUAUGGAUCCGAUUAGGAUCCAGAAGGACAUGAGGAUCACCCAUGUACAUGUAAACAGUCAUCACCGGAG | 0.0102 µM | 0.0564 µM |  |  |
| GCUGCGUAUGAGAAGGCGAUCAUGAAACAUGAUCGAGGAUAUCAUGUUUACAUGAGGAUCACCCAUGUAUGGGUAUAAUGCAGC |  |  | 0.335 µM | 0.0181 µM |
| CUUCGACAUGAGGAUCACCCAUGUCAGGAUAUUGUGUAUCGGGUUUUUUACGGUAAGGCAAGAAGGGAUGUGUG | 0.033 µM | 0.0302 µM |  |  |
| GCCCUCUCUGAGGAUAUUAUCUGGUUCGAUUGAUAAGAAGGCAGUACAUGAGGAUCACCCAUGUGGUUCGUUUG | 0.109 µM | 0.303 µM |  |  |
| GGAUACGACAGAGGAUAUACGUGCUAGAGAUACUAGCAAAAUUUCCUCACAUGAGGAUCACCCAUGUAGAAGGCUGUCCUAUCG | 0.0162 µM | 0.337 µM |  |  |
| AUCGUGUGAGGAUAUCGAUGUUGGACGUCUAGGUCUGAGCGCGAGAAGGCACAUGAGGAUCACCCAUGUAAUGG | 0.272 µM | 0.35 µM |  |  |
| GCAGCUCCUGACAUGAGGAUCACCCAUGUUCAAUUGUUGAGUCAGGAUAUAGUCUAGAAACUAGACUAGAAGGGAUAUGCUGCU |  |  | 0.0123 µM | 0.0108 µM |
